High-throughput results (PubChem)
In the library only some 1.9% were active in any assay of this set; here they are far more common.
Runt-CBFb FRET: blocks binding of human RUNX1 Runt domain to CBFb; Q01196+Q13951; AID 1496; inhibition, % at 20 µM; 0.46% of 220,000 active; Cerulean-Runt/Venus-CBFb FRET ratio 530/480, 1 h;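 active = inhibition over about 50% at 20 µM in the single-dose screen, limit read from the data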
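Reagent – Venus-CBFb binding partner, 100 nM · Assay system – Cerulean-tagged RUNX1 Runt domain (FRET donor) fusion protein · Input – 100 nM per protein · Incubation – two 1 h room-temperature incubations shielded from light · Measured by – FRET fluorescence · Medium – Tris buffer pH 7.5 with salts and BSA · Benchmarks – unlabeled CBFb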
RanGTP-Impb inh: disruptors of Ran-importin-beta complex formation – biochemical, FRET, CFP-Ran, YFP-importin-beta, homogeneous, primary screen; cell-free CFP-Ran/YFP-importin-beta FRET ratio; inhibition, % (concentration not given with the values); 1.1% of 300,000 active; AID 2216;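 active = more than half of the replicate wells show a fall in the fluorescence ratio signal beyond about 16%, limit read from the data, passing the limit was not always enough; inconclusive = exactly half of the replicate wells pass the set limit; inactive = fewer than half of replicates pass the limit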
Runt-SMMHC FRET: Runt domain-CBFb-SMMHC interaction inhibition. Q01196+Q13951. Cerulean-Runt/Venus-CBFb-SMMHC FRET ratio 530/480, 1 h. inhibition, % at 20 µM. 0.74% of 220,000 active. AID 1434;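 active = mean inhibition across duplicate retests at 20 µM reaching about 50%, limit read from the data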;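 also: inhibitors lower the FRET ratio by blocking Runt binding to CBFb-SMMHC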
Hck-Nef inh: inhibitors of human Hck kinase activated by Nef; 0.68% of 220,000 active; inhibition, % at 20 µM; Recombinant Hck-YEEI plus Nef, Z-Lyte FRET kinase assay;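 active = Hck-Nef kinase inhibition above about 50%, limit read from the data; inactive = inhibition below that limit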
Target sequence (P08631 whole entry, looked up): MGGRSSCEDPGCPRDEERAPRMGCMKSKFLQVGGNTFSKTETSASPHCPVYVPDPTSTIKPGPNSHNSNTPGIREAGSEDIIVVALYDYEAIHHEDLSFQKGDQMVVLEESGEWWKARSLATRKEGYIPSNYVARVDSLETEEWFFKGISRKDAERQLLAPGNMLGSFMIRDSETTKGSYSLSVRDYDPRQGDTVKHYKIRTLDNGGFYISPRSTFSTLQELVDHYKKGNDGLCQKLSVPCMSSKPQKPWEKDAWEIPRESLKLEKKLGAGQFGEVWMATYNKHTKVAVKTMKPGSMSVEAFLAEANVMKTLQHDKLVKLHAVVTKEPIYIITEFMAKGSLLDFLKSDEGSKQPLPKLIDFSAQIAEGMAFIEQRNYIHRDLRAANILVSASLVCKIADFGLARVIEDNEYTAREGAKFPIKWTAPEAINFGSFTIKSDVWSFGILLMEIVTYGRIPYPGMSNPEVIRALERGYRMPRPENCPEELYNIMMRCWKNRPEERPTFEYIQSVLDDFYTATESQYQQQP
Large screens that a line does not name were inactive; ! = not active in a repeat.

Cc1cccc(S(=O)(=O)c2c(N)n(Cc3ccco3)c3nc4ccccc4nc23)c1	RanGTP-Impb inh 18 (no result: Runt-SMMHC FRET)
Cc1cccc2nc(CSc3nc4ccccc4[nH]3)cn12	Runt-CBFb FRET 70.6
CCOC(=O)c1cc(-c2ccccc2)n(CCC(=O)N2CCN(c3ccccn3)CC2)c1C	none
CCc1ccc(C(=O)NN(C(=O)c2ccc(CC)cc2)C(C)(C)C)cc1	none
CCc1ccc(N2C(=O)C(Cl)=C(N3CCCCCC3)C2=O)cc1	none (no result: Runt-CBFb FRET, Runt-SMMHC FRET, Hck-Nef inh)
N#Cc1c(N)n(CCOC(=O)c2cccc(Br)c2)c2nc3ccccc3nc12	RanGTP-Impb inh inconclusive, Runt-SMMHC FRET 51.2
CC1CCN(C(=O)CSc2nnc(-c3cc4ccccc4cc3O)n2Cc2ccco2)CC1	RanGTP-Impb inh 39
N=C1C(=O)OCC1c1ccccc1NC(=O)CN1CCOCC1 (stereo unspecified)	RanGTP-Impb inh 41
CC(=O)c1c(N2CCN(c3ccccn3)CC2)nc(=S)n(-c2ccccc2)c1C	Runt-CBFb FRET 93.1, RanGTP-Impb inh 57.0, Runt-SMMHC FRET 98.8
CN1CC=C2C(C#N)=C(N)C(C#N)(C#N)C(c3ccsc3)C2C1 (stereo unspecified)	Runt-CBFb FRET 66, RanGTP-Impb inh 65, Runt-SMMHC FRET 80
CCn1c2ccccc2c2cc([N+](=O)[O-])ccc21	none
CN1CCN(c2nc3ccccc3nc2C(C#N)C(=O)OC2CCCCC2)CC1 (stereo unspecified)	RanGTP-Impb inh 15.2
COCc1cc(=O)n2c([nH]c3ccccc32)c1C#N	Runt-SMMHC FRET 59, Hck-Nef inh 67
COc1cccc(C(=O)Nc2nc3c(s2)CN(C)CC3)c1	Runt-SMMHC FRET 86.8 (no result: Runt-CBFb FRET)
Cc1cc(C)c2oc(=O)cc(CN3CCCCC3)c2c1	none (no result: Runt-CBFb FRET, Runt-SMMHC FRET, Hck-Nef inh)
CC(=O)c1cc(CN2CCC(n3nccc3NC(=O)c3ccccc3)CC2)cs1	none (no result: Runt-CBFb FRET, Runt-SMMHC FRET, Hck-Nef inh)
Cc1nnsc1SCCNC(=O)c1ccc(F)cc1	none
COc1ccc(CCc2nnc(NS(C)(=O)=O)s2)cc1	RanGTP-Impb inh 27.4 (no result: Runt-CBFb FRET, Runt-SMMHC FRET, Hck-Nef inh)
Cc1ccccc1COC[C@H](CC(C)C)N1CCN(C(=O)c2cccc(C(F)(F)F)c2)CCC1=O	none
CCN(CC)c1ccc(/C=c2\sc3nc4ccccc4n3c2=O)c(O)c1	RanGTP-Impb inh 135, Runt-SMMHC FRET 92, Hck-Nef inh 68
CN(C)c1c2ccccc2nc2c(F)c(F)c(F)c(F)c12	RanGTP-Impb inh 23 (no result: Runt-CBFb FRET)
CCN(CC)S(=O)(=O)c1cc(NC(=O)Cn2ncc(Cl)c(Cl)c2=O)ccc1C	Hck-Nef inh 74
N=c1oc2cc(O)ccc2cc1C(=O)Nc1nc2ccccc2s1	RanGTP-Impb inh 136, Runt-SMMHC FRET 63, Hck-Nef inh 81
Cc1cccn2c(=O)c(/C=C(\C#N)C(N)=O)c(N3CCN(c4ccccc4)CC3)nc12	none (no result: Runt-CBFb FRET, Runt-SMMHC FRET, Hck-Nef inh)
CCc1cc2c(COC(=O)c3cccc(S(C)(=O)=O)c3)cc(=O)oc2cc1O	none (no result: Runt-CBFb FRET, Runt-SMMHC FRET, Hck-Nef inh)
Cc1occc1C(=O)Nc1cc(C(F)(F)F)ccc1Cl	none
Oc1ccc2ccccc2c1/C=N/n1cnnc1	Runt-CBFb FRET 66.7, Runt-SMMHC FRET 115.5
O=C(Cc1ccc(Cl)cc1)NNC(=O)C1CC=CCC1C(=O)O (stereo unspecified)	none (no result: Runt-CBFb FRET, Runt-SMMHC FRET, Hck-Nef inh)
O=C(O)c1ccc2c(c1)C(=O)N(C(Cc1ccc(O)cc1)C(=O)O)C2=O (stereo unspecified)	none
O=C1OCc2cccc([N+](=O)[O-])c21	none
O=C(Cc1cccs1)N=Nc1c(O)[nH]c2ccc(Br)cc12	none
N#CC1=C(N)SC(N)=C(C#N)C1Cc1ccccc1	RanGTP-Impb inh 62
O=c1n(Cc2ccccc2F)c2ccccc2n1Cc1ccccc1F	none
Cc1ccc(C(=O)NCCn2c(N)c(C#N)c3nc4ccccc4nc32)cc1	Runt-CBFb FRET 97.7, RanGTP-Impb inh 58.4, Runt-SMMHC FRET 78.7
CCCC1C2CN(C(C)C)CC=C2C(C#N)=C(N)C1(C#N)C#N (stereo unspecified)	RanGTP-Impb inh 89
CCn1c(C)c(C(C)=O)c(N2CCN(c3ccc(OC)cc3)CC2)nc1=S	RanGTP-Impb inh 83.8
COc1cc(Cn2c(N)c(C#N)c3nc4ccccc4nc32)cc(OC)c1	Runt-CBFb FRET 72.0, RanGTP-Impb inh 37.9, Runt-SMMHC FRET 113.4
O=C(CN1CCC(n2nnc3cc(F)ccc32)CC1)NCc1ccco1	RanGTP-Impb inh inconclusive
Cc1cc(=O)oc2c(CN3CCN(C)CC3)c(O)c(Cl)cc12	Runt-CBFb FRET 97, Runt-SMMHC FRET 136, Hck-Nef inh 106
CCOC(=O)CNC(=O)c1ccc2[nH]c3c(c2c1)CCCC3	RanGTP-Impb inh 18.1
CC1CCc2c(sc(N)c2C(=O)OC(C)C)C1 (stereo unspecified)	none
CCN1C=C(C(=O)OC)C(c2cccc(C)c2)C(C(=O)OC)=C1	Runt-SMMHC FRET 61, Hck-Nef inh 66
O=C(O)Cn1c(O)c(C=Nc2ccccc2)sc1=S	RanGTP-Impb inh 31!, Runt-SMMHC FRET 73
CCS(=O)(=O)NCCc1cc2c(OC)ccc(OC)c2[nH]c1=O	none
CCOCCCn1c(=NC(C)=O)c(C#N)cc2c(=O)n3ccccc3nc21	RanGTP-Impb inh 123, Runt-SMMHC FRET 88, Hck-Nef inh 96
O=C1NC(c2ccco2)Nc2sc3c(c21)CCN(Cc1ccccc1)C3 (stereo unspecified)	Runt-SMMHC FRET 59 (no result: RanGTP-Impb inh)
O=C(CN(C(=O)c1csnn1)c1ccc(Cl)cc1)NCc1ccc2c(c1)OCO2	none (no result: Runt-CBFb FRET, Runt-SMMHC FRET, Hck-Nef inh)
CC(C)c1[nH]nc2c1C1(CCN(Cc3ccccc3)CC1)C(C#N)=C(N)O2	RanGTP-Impb inh 20.6, Runt-SMMHC FRET 59.1
CCN(CC(=O)Nc1ccc2c(c1)OCCO2)C(=O)/C=C/c1ccc(F)cc1	none
N#CC1=C(N)SC(N)=C(C#N)C1CCc1ccccc1	RanGTP-Impb inh inconclusive
Cc1ccc2c(c1)C(c1ccccc1)N(C(=O)c1ccc(Br)cc1)CC(=O)N2 (stereo unspecified)	none (no result: Runt-CBFb FRET, Runt-SMMHC FRET, Hck-Nef inh)
O=C(c1ccc(Cl)cc1[N+](=O)[O-])N(Cc1ccccc1)Cc1ccccc1	none
Nc1c(C(=O)NCCN2CCOCC2)c2nc3ccccc3nc2n1-c1ccccc1	RanGTP-Impb inh 80.6, Runt-SMMHC FRET 97.9
CS(=O)(=O)Nc1nnc(CCc2ccccc2)s1	none (no result: Runt-CBFb FRET, Runt-SMMHC FRET, Hck-Nef inh)
CCOC(=O)N1CCc2c(sc3c2C(=O)NC(c2ccccc2)N3)C1 (stereo unspecified)	none
CC1CCc2cc(F)ccc2N1C(=O)c1ccc2c(c1)OCO2 (stereo unspecified)	none
CC(=O)Oc1cc2oc(=O)c3c(c2cc1Cl)CCC3	Runt-CBFb FRET 81, Runt-SMMHC FRET 178, Hck-Nef inh 111
Cc1ccc(Oc2nccc(-c3ccc(Cl)cc3)n2)cc1	none
CCc1nnc(NC(=O)c2sc3nc4c(cc3c2N)CCCCC4)s1	RanGTP-Impb inh inconclusive (no result: Runt-SMMHC FRET)
CC(C)(C)NC(=O)CSc1nnc(C2CC2)n1-c1ccccc1	RanGTP-Impb inh 52
N#CC(c1ccc(Cl)cc1)c1ccc(Cl)nn1 (stereo unspecified)	none
FC(F)(F)c1cnc(Oc2cccc3ccccc23)c(Cl)c1	none
